Results from ChEMBL document CHEMBL3244396, “Synthesis and antileukemic activity of 5-substituted 2,3-dihydro-6,7-bis(hydroxymethyl)-1H-pyrrolizine diesters” (J Med Chem, 1977).
Converted amounts (≈) assume the structure as drawn.

Assays:
[1] = system: P388; assay: Antitumor activity against mouse P388 cells allografted in female CDF1 mouse assessed as disease cures by measuring 30-days host survival at 200 mg/kg, ip administered daily for 9 days as Klucel suspension starting 24 hrs after tumor inoculation relative to control; assay type: functional; details: route intraperitoneal
How it was run: (§1)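 P388 leukemia given as an ascitic fluid cell inoculum, ip, to mice of the strain and sex in each line. Nine daily ip doses were given in a Klucel (hydroxypropylcellulose) suspension, starting 24 h after inoculation. Read-out is median survival time as %T/C, with >125 taken as significant; a "cure" means 30-day survival.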

[2] = system: P388; assay: Antitumor activity against mouse P388 cells allografted in female CDF1 mouse assessed as change in body weight at 25 mg/kg, ip administered daily for 9 days as Klucel suspension starting 24 hrs after tumor inoculation; assay type: functional; details: route intraperitoneal
How it was run: (§2)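 Ascitic fluid carrying P388 cells was inoculated ip. Compound was given ip in nine daily doses, starting 24 h after inoculation, in Klucel (hydroxypropylcellulose) suspension or in saline with Tween-80. Body-weight difference (treated minus control) was recorded on day 5. Survival was scored as %T/C of median survival time, and 30-day survival counted as cure.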

[3] = system: P388; assay: Antitumor activity against mouse P388 cells allografted in female CDF1 mouse assessed as disease cures by measuring 30-days host survival at 12.5 mg/kg, ip administered daily for 9 days as Klucel suspension starting 24 hrs after tumor inoculation relative to control; assay type: functional; details: route intraperitoneal; how it was run: as §1
[4] = Cytotoxicity against human 9KB cells treated as ethanol solution; assay type: functional; details: read-out: ED50 (the source's name)
How it was run: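 Compound applied as an ethanol solution; activity read out as ED50 under the general screening protocol.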

[5] = system: Mus musculus; assay: Toxicity in female BDF1 mouse allografted with mouse L1210 cells assessed as animal survival at 200 mg/kg, ip administered daily for 9 days as Klucel suspension starting 24 hrs after tumor inoculation measured on fifth day; assay type: organism-based; parameters: dose 200 mg/kg, route intraperitoneal; details: in vivo
How it was run: (§3)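 L1210 leukemia passaged as ascitic fluid and inoculated ip. Test agent given ip as a Klucel (hydroxypropylcellulose) suspension, nine daily doses starting 24 h after tumor inoculation. Acute toxicity read as toxicity-day survivors per group (out of 6), recorded on day 5. Animal weight difference T − C was also recorded. Follows NCI screening protocols.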

[6] = system: L1210; assay: Antileukemic activity against mouse L1210 cells allografted in female BDF1 mouse assessed as host mean survival time at 100 mg/kg, ip administered daily for 9 days as Klucel suspension starting 24 hrs after tumor inoculation relative to control; assay type: functional; details: route intraperitoneal
How it was run: (§4)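 L1210 leukemia given as an ascitic fluid cell inoculum, ip, to mice of the strain and sex in each line. Test material was given ip for nine daily doses starting 24 h after inoculation, in a Klucel (hydroxypropylcellulose) suspension. Read-out is mean survival time as %T/C versus controls, with >125 taken as significant.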

[7] = system: P388; assay: Antitumor activity against mouse P388 cells allografted in female CDF1 mouse assessed as change in body weight at 50 mg/kg, ip administered daily for 9 days as Klucel suspension starting 24 hrs after tumor inoculation; assay type: functional; details: route intraperitoneal; how it was run: as §2
[8] = system: L1210; assay: Antileukemic activity against mouse L1210 cells allografted in female BDF1 mouse assessed as host mean survival time at 200 mg/kg, ip administered daily for 9 days as Klucel suspension starting 24 hrs after tumor inoculation relative to control; assay type: functional; details: route intraperitoneal; how it was run: as §4
[9] = system: L1210; assay: Antileukemic activity against mouse L1210 cells allografted in female BDF1 mouse assessed as change in body weight at 200 mg/kg, ip administered daily for 9 days as Klucel suspension starting 24 hrs after tumor inoculation; assay type: functional; details: route intraperitoneal
How it was run: (§5)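 Ascitic fluid carrying L1210 cells was inoculated ip. Compound was given ip as a Klucel (hydroxypropylcellulose) suspension in nine daily doses, starting 24 h after inoculation. Body-weight difference (treated minus control) was recorded on day 5. Survival was scored as %T/C of mean survival time.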

[10] = system: P388; assay: Antitumor activity against mouse P388 cells allografted in female CDF1 mouse assessed as disease cures by measuring 30-days host survival at 100 mg/kg, ip administered daily for 9 days as Klucel suspension starting 24 hrs after tumor inoculation relative to control; assay type: functional; details: route intraperitoneal; how it was run: as §1
[11] = system: P388; assay: Antitumor activity against mouse P388 cells allografted in female CDF1 mouse assessed as change in body weight at 100 mg/kg, ip administered daily for 9 days as Klucel suspension starting 24 hrs after tumor inoculation; assay type: functional; details: route intraperitoneal; how it was run: as §2
[12] = system: Mus musculus; assay: Toxicity in female CDF1 mouse allografted with mouse P388 cells assessed as animal survival at 50 mg/kg, ip administered daily for 9 days as Klucel suspension starting 24 hrs after tumor inoculation; assay type: organism-based; parameters: dose 50 mg/kg, route intraperitoneal; details: in vivo
How it was run: (§6)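 P-388 leukemia ascitic fluid inoculated ip. Compound given ip as a suspension in Klucel (hydroxypropylcellulose), once daily for nine doses beginning 24 h post-inoculation. Acute toxicity assessed as toxicity-day survivors per group. Survival was followed up to 30 days, with 30-day survival counted as "cure". Follows NCI screening protocols.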

[13] = system: Mus musculus; assay: Toxicity in female CDF1 mouse allografted with mouse P388 cells assessed as animal survival at 25 mg/kg, ip administered daily for 9 days as Klucel suspension starting 24 hrs after tumor inoculation; assay type: organism-based; parameters: dose 25 mg/kg, route intraperitoneal; details: in vivo; how it was run: as §6
[14] = system: P388; assay: Antitumor activity against mouse P388 cells allografted in female CDF1 mouse assessed as disease cures by measuring 30-days host survival at 50 mg/kg, ip administered daily for 9 days as Klucel suspension starting 24 hrs after tumor inoculation relative to control; assay type: functional; details: route intraperitoneal; how it was run: as §1
[15] = system: P388; assay: Antitumor activity against mouse P388 cells allografted in female CDF1 mouse assessed as disease cures by measuring 30-days host survival at 25 mg/kg, ip administered daily for 9 days as Klucel suspension starting 24 hrs after tumor inoculation relative to control; assay type: functional; details: route intraperitoneal; how it was run: as §1
[16] = system: L1210; assay: Antileukemic activity against mouse L1210 cells allografted in female BDF1 mouse assessed as host mean survival time at 50 mg/kg, ip administered daily for 9 days as Klucel suspension starting 24 hrs after tumor inoculation relative to control; assay type: functional; details: route intraperitoneal; how it was run: as §4
[17] = system: Mus musculus; assay: Toxicity in female BDF1 mouse allografted with mouse L1210 cells assessed as animal survival at 50 mg/kg, ip administered daily for 9 days as Klucel suspension starting 24 hrs after tumor inoculation measured on fifth day; assay type: organism-based; parameters: dose 50 mg/kg, route intraperitoneal; details: in vivo; how it was run: as §3
[18] = system: P388; assay: Antitumor activity against mouse P388 cells allografted in female CDF1 mouse assessed as change in body weight at 12.5 mg/kg, ip administered daily for 9 days as Klucel suspension starting 24 hrs after tumor inoculation; assay type: functional; details: route intraperitoneal; how it was run: as §2
[19] = system: Mus musculus; assay: Toxicity in female CDF1 mouse allografted with mouse P388 cells assessed as animal survival at 12.5 mg/kg, ip administered daily for 9 days as Klucel suspension starting 24 hrs after tumor inoculation; assay type: organism-based; parameters: dose 12.5 mg/kg, route intraperitoneal; details: in vivo; how it was run: as §6
[20] = system: Mus musculus; assay: Toxicity in female CDF1 mouse allografted with mouse P388 cells assessed as animal survival at 100 mg/kg, ip administered daily for 9 days as Klucel suspension starting 24 hrs after tumor inoculation; assay type: organism-based; parameters: dose 100 mg/kg, route intraperitoneal; details: in vivo; how it was run: as §6
[21] = system: L1210; assay: Antileukemic activity against mouse L1210 cells allografted in female BDF1 mouse assessed as change in body weight at 100 mg/kg, ip administered daily for 9 days as Klucel suspension starting 24 hrs after tumor inoculation; assay type: functional; details: route intraperitoneal; how it was run: as §5
[22] = system: L1210; assay: Antileukemic activity against mouse L1210 cells allografted in female BDF1 mouse assessed as change in body weight at 50 mg/kg, ip administered daily for 9 days as Klucel suspension starting 24 hrs after tumor inoculation; assay type: functional; details: route intraperitoneal; how it was run: as §5
[23] = system: P388; assay: Antitumor activity against mouse P388 cells allografted in female CDF1 mouse assessed as change in body weight at 200 mg/kg, ip administered daily for 9 days as Klucel suspension starting 24 hrs after tumor inoculation; assay type: functional; details: route intraperitoneal; how it was run: as §2

SMILES: CNC(=O)OCc1c(COC(=O)NC)c(-c2ccc(OC)cc2)n2c1CCC2
- T/C [1]: 55%
- Activity [2]: -3.3 g
- T/C [3]: 132%
- EC50 [4]: 21 µg/mL (≈ 54.2 µM)
- Activity [5]: Non-toxic
- T/C [6]: 117%
- Activity [7]: -4 g
- T/C [8]: 98%
- Activity [9]: -5 g
- T/C [10]: 129%
- Activity [11]: -3.7 g
- Activity [12]: Non-toxic
- Activity [13]: Non-toxic
- T/C [14]: 131%
- T/C [15]: 132%
- T/C [16]: 109%
- Activity [17]: Non-toxic
- Activity [18]: -3.2 g
- Activity [19]: Non-toxic
- Activity [20]: Non-toxic
- Activity [21]: -4.8 g
- Activity [22]: -2.3 g
- Activity [23]: -3.6 g
